pIC50: −log10 of the molar value. Activity calls are given as the source filed them. The rule behind the calls is not given here.
Legend:
Assay type in all cases: functional, cell-based
A2780 = experiment: Cytotoxicity against human A2780 cells by MTT assay
HepG2 = experiment: Hepatoprotective activity against N-acetyl-p-aminophenol-induced toxicity in human HepG2 cells at 10 uM after 48 hrs by MTT assay
In short: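 HepG2 cells kept in DMEM with 10% fetal calf serum plus penicillin/streptomycin at 37 °C, 5% CO2, passaged with 0.25% trypsin/0.02% EDTA. After seeding and overnight incubation, 10 μM test sample added together with APAP (8 mM final) for 48 h. MTT (0.5 mg/mL) added for 4 h, formazan dissolved in DMSO, absorbance at 570 nm. Bicyclol 10 μM as positive control; mean ± SD, n = 3.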

BGC-823 = experiment: Cytotoxicity against human BGC823 cells by MTT assay
Bel-7402 = experiment: Cytotoxicity against human Bel7402 cells by MTT assay
HCT-8 = experiment: Cytotoxicity against human HCT8 cells by MTT assay
A549 = experiment: Cytotoxicity against human A549 cells by MTT assay

| SMILES | pIC50 (A2780) | Activity (HepG2) | pIC50 (BGC-823) | pIC50 (Bel-7402) | pIC50 (HCT-8) | pIC50 (A549) |
| --- | --- | --- | --- | --- | --- | --- |
| CC(C)[C@]1(O)C(=O)C[C@H](C)[C@@]12CC[C@](C)(O)C(=O)C2 | < 5.00 | Active | < 5.00 | < 5.00 | < 5.00 | < 5.00 |
| CC1=CCC23OC(C(C)(C)O)(CC12O)C(=O)C=C3C (racemic) | < 5.00 | Active | < 5.00 | < 5.00 | < 5.00 | < 5.00 |
| CC1=C[C@@H](O)[C@@]2(CC1=O)[C@@H](C(C)C)C(=O)C[C@@H]2C (relative stereo) | < 5.00 | – | < 5.00 | < 5.00 | < 5.00 | < 5.00 |
| C[C@@H]1C(=O)CC[C@@H](C)[C@]2(O)C=C(C(C)(C)O)C(=O)[C@@H]12 [CALAMUSIN A] | < 5.00 | – | < 5.00 | < 5.00 | < 5.00 | < 5.00 |
| C[C@@H]1CC[C@]2(O)O[C@]13C=C(C(C)(C)O)C(=O)[C@H]3[C@@H]2C [CALAMUSIN B] | < 5.00 | – | < 5.00 | < 5.00 | < 5.00 | < 5.00 |
| CC1=C[C@H](O)[C@]2(CC1=O)[C@H](C)CC(=O)[C@H]2C(C)C [CALAMUSIN E] | < 5.00 | – | < 5.00 | < 5.00 | < 5.00 | < 5.00 |
| CC(C)=C1C(=O)C[C@@H](C)[C@@]2(O)CC[C@H](C)C(=O)[C@@H]12 [CALAMUSIN G] | < 5.00 | Active | < 5.00 | < 5.00 | < 5.00 | < 5.00 |
| Cc1ccc(C(C)C)c2c1[C@H](O)C[C@@](C)(O)[C@H]2O [CALAMUSIN H] | < 5.00 | – | < 5.00 | < 5.00 | < 5.00 | < 5.00 |
| C[C@]1(O)CC[C@H](O)[C@@]2(C)CCC(=O)C=C12 [CALAMUSIN I] | < 5.00 | Active | < 5.00 | < 5.00 | < 5.00 | < 5.00 |
